RAM inhibit: inhibitors of the yeast RAM network, primary screen, dse1pr::URA3 reporter, 5-FOA selection; S. cerevisiae dse1pr::URA3 reporter, 5-FOA growth OD615, 2 d; analog-sensitive cbk1-as2 kinase mutant strain; inhibition, % at 50 µM; hit rate 1.8% among 190,000; AID 868, 2007;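 active = inhibition above a set limit, 3 SD over mean compound inhibition, cut at about 8.4% in these data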;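 also: 0% = DMSO-only wells with no growth and 100% = 10 µM 1-NA-PP1 full growth; inhibition rescues growth on 5-FOA so higher OD means more RAM inhibition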
WT yeast gro inh: growth inhibition of WT strain, primary screen, mitochondrial fusion inhibitor project, WT and mutant strains, chemical genetic; hit rate 2.1% among 190,000; AID 1362, 2008; inhibition, % at 10 µM; mitochondrial fusion phenotypic screen; in the data active = inhibition above about 58%; tested in S. cerevisiae
NPY-Y2 PAM-ag: NPY-Y2 potentiators or agonists, primary screen, cell-based | Neuropeptide Y receptor type 2 (Homo sapiens), P49146 | cells expressing NPY-Y2, potentiator/agonist read-out | activation, % at 3.6 µM | hit rate 0.45% among 220,000; in the data active = activation above about 27%;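 also: cells stimulated with NPY near EC25 plus isoproterenol at EC100; 0% = vehicle plus submaximal agonist and 100% = vehicle plus saturating agonist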
Target sequence (P49146 whole entry, looked up): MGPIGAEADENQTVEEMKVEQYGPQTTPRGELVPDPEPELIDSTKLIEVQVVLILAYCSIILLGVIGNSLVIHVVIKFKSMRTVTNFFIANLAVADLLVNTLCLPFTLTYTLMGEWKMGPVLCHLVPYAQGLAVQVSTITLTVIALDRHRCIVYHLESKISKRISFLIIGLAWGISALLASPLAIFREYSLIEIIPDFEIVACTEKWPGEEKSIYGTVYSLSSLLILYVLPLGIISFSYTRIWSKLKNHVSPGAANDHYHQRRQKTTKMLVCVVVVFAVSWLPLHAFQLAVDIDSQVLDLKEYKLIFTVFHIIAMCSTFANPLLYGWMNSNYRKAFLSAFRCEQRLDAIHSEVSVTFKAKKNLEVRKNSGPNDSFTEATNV
NPY Y2 blocker: NPY-Y2 receptor antagonists, primary screen, cell-based | Neuropeptide Y receptor type 2 (Homo sapiens), P49146 | NPY-Y2 expressing cells, antagonist mode | inhibition, % at 2.7 µM | hit rate 0.99% among 140,000 | AID 793, 2007; in the data active = inhibition above about 17%;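 also: 0% = vehicle with agonist challenge and 100% = reference antagonist with challenge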
NPY1 pot ag: NPY-Y1 receptor potentiators or agonists, primary screen, cell-based. Neuropeptide Y receptor type 1 (Homo sapiens), P25929. activation, % at 3.6 µM. NPY-Y1 expressing cells, potentiator/agonist activation. AID 1304, 2008. hit rate 0.37% among 220,000; in the data active = activation above about 33%, passing the limit was not always enough;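 also: cells stimulated with NPY at EC10 then isoproterenol at EC100; 0% = low agonist plus stimulus and 100% = saturating agonist plus stimulus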
NPY-Y1 antag: NPY-Y1 receptor antagonists, primary screen, cell-based; inhibition, % at 3.6 µM; Neuropeptide Y receptor type 1 (Homo sapiens), P25929; HEK293-CNG Y1 cells, membrane potential fluorescence; NPY at EC95, then isoproterenol; hit rate 1% among 200,000;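 active = inhibition above the campaign mean inhibition of all tested compounds plus 3 SD, cut at about 20% in these data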;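 also: 0% = DMSO wells given NPY plus isoproterenol and 100% = isoproterenol alone without NPY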
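Material: HEK293 Y1/CNG channel cell line | Also added: NPY (25 nM), isoproterenol (1 µM), Ro 20-1724 (25 µM) | Compound: One concentration, 3.6 µM, in 0.4% DMSO | Schedule: 3 h dye uptake, 1 h room-temperature compound, 45 min post-isoproterenol | Signal: Membrane-potential fluorescent dye readout | Read-out: % inhibition of NPY effect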
RAM efflux-def: 5-FOA growth of efflux-deficient control yeast, dose response, counter-screen for RAM network inhibitor project, S. cerevisiae, OD615; shares compounds with RAM inhibit; S. cerevisiae efflux-deficient reporter strain, 5-FOA growth OD615, 2 days; max inhibition, %; 1,200 tested, under 10 active; call rule not given here;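 also: plate controls were vehicle for no effect and reference inhibitor for full effect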
The depositor's hits bear a star; . = no result given. In the library only some 4.9% were active in any assay of this set; here they are far more common.

SMILES	RAM inhibit	WT yeast gro inh	NPY-Y2 PAM-ag	NPY Y2 blocker	NPY1 pot ag	NPY-Y1 antag	RAM efflux-def
COc1ccccc1C1=NOC(Cn2c(=O)c3c(ncn3C)n(C)c2=O)C1 (configuration not stated)	0.6	14.1	21.2	1.5	-0.7	-0.3	.
C=CCn1c(SCC(=O)N(CC)CC)nc(O)cc1=O	1.3	9.1	-0.7	0.6	-7.9	-10.4	.
O=C(CSCc1ccc(Cl)cc1)Nc1cccc(C(=O)Nc2ccccc2C(=O)O)c1	13.7*	14.4	-16.5	1.9	-10.6	5.9	0.9
O=C(N/N=C/c1c[nH]c2ccccc12)C1CC1c1ccccc1 (configuration not stated)	0.9	12.3	-1.4	2.3	19.6	-3.9	.
CC(C)C(=O)N1CCN(c2ccc(NC(=O)c3ccc([N+](=O)[O-])o3)cc2)CC1	0.2	16.8	-11.9	.	-8.6	5.5	.
COC(=O)N1CCN(c2ccc(C)c(C)c2)CC1	1.2	-11.4	3.2	.	17.9	2.1	.
CCOC(=O)c1c(C)oc2ccc(OC(=O)N3CCOCC3)cc12	0.7	8.2	8.2	-0.2	-7.0	5.0	.
CCc1ccc(C(=O)COC(=O)C(Cc2ccccc2)NC(=O)c2ccc(Cl)cc2)cc1 (configuration not stated)	16.6*	17.3	7.7	1.3	8.8	0.7	3.4
C/C(=N/NC(=O)CNC(=O)Cc1ccccc1)c1ccco1	1.5	-15.2	3.0	2.4	6.4	-5.0	.
C=CCSc1nc2ccccc2c2nc(-c3ccccc3)nn12	13.0*	2.5	-19.1	-1.7	-20.9	3.6	2.5
COC(=O)c1ccc(OC)c(CSc2nnc(-c3ccc(C(C)(C)C)cc3)o2)c1	14.0*	5.1	0.7	0.4	-15.0	5.2	3.8
CCOC(=O)/C(=C\c1ccccc1)C(=O)c1cc(C(C)=O)c(Nc2ccccc2)s1	3.3	29.9	-7.7	4.5	-7.7	7.5	.
Cc1ccc(NC(=O)COc2ccc(CCO)cc2-n2nc3ccccc3n2)cc1C	11.8*	24.5	-6.3	2.2	-25.1	5.7	8.4
C=CCOc1c(Br)cc(CNc2ccc(NC(=O)C(C)C)c(OC)c2)cc1OCC	12.0*	13.8	3.0	1.6	-15.4	-1.5	2.5
O=C(Cc1ccccc1)n1nc(-c2ccco2)nc1SCc1ccccc1	-0.3	24.4	2.2	4.0	-6.9	5.5	.
C=CCN(c1ccccc1Cl)S(=O)(=O)c1cccc(C(=O)NCCc2ccc(OC)cc2)c1	14.4*	6.9	-10.5	4.6	-17.3	5.6	3.5
C=C(Cl)COc1ccc2c(CC)cc(=O)oc2c1	-0.9	15.6	-21.2	1.9	-3.5	3.1	.
Cc1ccc(OCC(=O)O/N=C(\N)Cc2cccs2)cc1C	.	.	-16.5	6.9	-39.2	6.3	.
CN(C)S(=O)(=O)N1CCC(c2ccc(F)cc2)C(COc2ccc3c(c2)OCO3)C1 (configuration not stated)	16.6*	28.1	-20.8	27.7*	-16.8	43.6*	4.3
CCOc1ccc2nc3c(cc2c1)CN(CCOC)C(=NCCOC)S3	13.9*	-2.2	10.0	-0.1	-10.2	1.7	3.3
CN(CC(=O)N1CCCC1)S(=O)(=O)c1cc(Cl)ccc1Cl	1.1	-16.2	9.4	-0.3	18.7	-1.0	.
CCCn1c(=O)c(C(=O)Nc2ccccc2C(=O)OCC)c(O)c2ccccc21	15.6*	1.3	-6.3	6.0	-3.9	-2.6	2.6
Cc1ccc(Cl)cc1NC(=S)N(Cc1cccs1)C1CCCC1	1.7	22.1	-3.3	.	14.8	-2.0	.
CCOC(=O)c1c(-c2ccc(C)o2)csc1NC(=O)CSc1nncs1	11.8*	-9.4	-12.4	5.2	-25.7	-0.4	1.4
CCN(CC)S(=O)(=O)c1ccc(NC(=O)CCC2CCCCC2)cc1	11.6*	-5.0	-0.7	3.2	2.3	1.4	4.8
SMILES	RAM inhibit	WT yeast gro inh	NPY-Y2 PAM-ag	NPY Y2 blocker	NPY1 pot ag	NPY-Y1 antag	RAM efflux-def
CN(C(=O)COC(=O)c1sc2ccccc2c1Cl)C1CCCCC1	13.7*	53.7	3.1	6.0	-22.9	4.6	2.6
O=C(O)C(c1ccccc1)N1C(=O)/C(=C/c2cccs2)SC1=S (configuration not stated)	.	.	-7.4	.	-13.7	.	.
CCC(C)[C@@H](CN(N=O)[C@@H](Cc1ccccc1)CN(C)N=O)N(CCc1ccccc1)N=O (some centres not stated)	30.5*	-1.3	-3.1	.	-6.7	8.3	3.5
CC1(C)CC(N2CCN(c3ccccc3)CC2)=CC(=[N+]2CCCC2)C1	2.1	5.8	16.9	3.4	1.9	3.6	.
CC(C)(C)NS(=O)(=O)c1ccc(CCC(=O)Nc2cc(Cl)ccc2Oc2ccccc2)cc1	2.2	12.4	8.4	-2.2	24.7	-2.7	.
C=CCN(CC=C)S(=O)(=O)c1ccc(NC(=S)NC(=O)c2ccc(-c3ccccc3)cc2)cc1	17.1*	-7.8	-13.7	4.8	-16.7	2.5	4.2
O=C(N/N=C/c1ccccc1)c1ccc(OCc2ccccc2)cc1	3.9	10.5	-19.6	.	-3.1	11.2	.
Cn1c(=O)[nH]c(=O)c2c1nc(Sc1ccccc1)n2CCc1ccccc1	0.6	10.7	12.4	1.8	-3.8	-0.8	1.9
CCOC(=O)C(C)(C)N(Cc1cccc(C)c1)S(=O)(=O)c1cccc([N+](=O)[O-])c1	12.6*	21.1	9.6	3.4	-4.2	9.8	0.5
NC(=O)c1ccc(NC(=O)c2ccc(CN3CCOCC3)cc2)cc1	0.0	7.7	12.5	1.2	3.4	-4.5	.
CC1=CC(C)(C)n2c(O)c(N=NC(N)=S)c3cccc1c32	12.5*	-1.9	13.0	0.7	-10.8	-4.9	4.7
COc1ccc(/C=N/n2cnc3c([nH]c4ccc(F)cc43)c2=O)cc1CN1CCCC1	.	.	-16.1	.	-15.1	.	.
Cc1ccc(OCC(O)Cn2c3ccccc3c3ccccc32)cc1 (configuration not stated)	12.0*	46.9	-8.8	0.0	7.0	0.2	2.5
COc1ccccc1N1C(=O)CCC1(C#N)c1ccc(Br)cc1 (configuration not stated)	1.8	13.6	-0.7	6.5	-8.4	2.8	.

Screening data as filed in PubChem BioAssay.
